Test results taken from PMC5916823 (Molecular cell, 2018).
Residue numbers refer to the chain shown, from its start.

How the values were obtained:
[1] = ref Kotschy et al., 2016; cited from earlier work
[2] = tested on: surface groove of MCL-1; settings: ref Kotschy et al., 2016; cited from earlier work
[3] = target: the molecule itself; test: SEC
[4] = tested on: SCAD; assay type: binding, mouse; settings: Mcl-1-deleted murine livers reconstituted by scAAV; MS in duplicate
How it was run: (§1)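 Mcl-1 floxed mice (6–8 weeks, mixed sex) received tail-vein scAAV-LP1-Cre (2×10^11 genome copies) plus GFP control or FLAG-MCL-1 (wild-type, OMM-only or Matrix-only isoform) vectors (5×10^10 copies). Two weeks later, liver mitochondria were isolated by differential centrifugation and a 70%/30% Percoll gradient. Anti-FLAG M2 IP was run in 0.5% NP40/Tris pH 7.5 for 90 min, with FLAG-peptide elution. Three livers were pooled per IP; MS was run in duplicate, Sequest, ~1% FDR.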

[5] = tested on: BIM; assay type: binding, mouse; settings: Mcl-1-deleted murine livers reconstituted by scAAV; MS in duplicate
How it was run: as §1

[6] = tested on: PUMA; assay type: binding, mouse; settings: Mcl-1-deleted murine livers reconstituted by scAAV; MS in duplicate
How it was run: as §1

[7] = tested on: MCAD; assay type: binding, mouse; settings: Mcl-1-deleted murine livers reconstituted by scAAV; MS in duplicate
How it was run: as §1

Molecule: Cc1c(-c2c(-c3ccc(F)o3)sc3ncnc(O[C@H](Cc4ccccc4OCc4ccnn4CC(F)(F)F)C(=O)O)c23)ccc(OCCN2CCN(C)CC2)c1Cl [S63845]
- Toxicity in treated mice [1]: lack of overt toxicity, including cardiotoxicity
- Selectivity for MCL-1 [2]: selectively targets the surface groove of MCL-1

B1: recombinant human VLCAD (aa 40-655), His-tagged (enzyme, UniProt P49748-1 40-655, looked up)
chain: YAGGAAQLALDKSDSHPSDALTRKKPAKAESKSFAVGMFKGQLTTDQVFPYPSVLNEEQTQFLKELVEPVSRFFEEVNDPAKNDALEMVEETTWQGLKELGAFGLQVPSELGGVGLCNTQYARLVEIVGMHDLGVGITLGAHQSIGFKGILLFGTKAQKEKYLPKLASGETVAAFCLTEPSSGSDAASIRTSAVPSPCGKYYTLNGSKLWISNGGLADIFTVFAKTPVTDPATGAVKEKITAFVVERGFGGITHGPPEKKMGIKASNTAEVFFDGVRVPSENVLGEVGSGFKVAMHILNNGRFGMAAALAGTMRGIIAKAVDHATNRTQFGEKIHNFGLIQEKLARMVMLQYVTESMAYMVSANMDQGATDFQIEAAISKIFGSEAAWKVTDECIQIMGGMGFMKEPGVERVLRDLRIFRIFEGTNDILRLFVALQGCMDKGKELSGLGSALKNPFGNAGLLLGEAGKQLRRRAGLGSGLSLSGLVHPELSRSGELAVRALEQFATVVEAKLIKHKKGIVNEQFLLQRLADGAIDLYAMVVVLSRASRSLSEGHPTAQHEKMLCDTWCIEAAARIREGMAALQSDPWQQELYRNFKSISKALVERGGVVTSNPLGF
- stoichiometry N [3]: 2

B2: FLAG-MCL-1: full-length protein, reconstituted into Mcl-1−/− murine livers (protein, UniProt P97287 1-331, looked up)
chain: MFGLRRNAVIGLNLYCGGASLGAGGGSPAGARLVAEEAKARREGGGEAALLPGARVVARPPPVGAEDPDVTASAERRLHKSPGLLAVPPEEMAASAAAAIVSPEEELDGCEPEAIGKRPAVLPLLERVSEAAKSSGADGSLPSTPPPPEEEEDDLYRQSLEIISRYLREQATGSKDSKPLGEAGAAGRRALETLRRVGDGVQRNHETAFQGMLRKLDIKNEGDVKSFSRVMVHVFKDGVTNWGRIVTLISFGAFVAKHLKSVNQESFIEPLAETITDVLVRTKRDWLVKQRGWDGFVEFFHVQDLEGGIRNVLLAFAGVAGVGAGLAYLIR
modifications: full-length FLAG tag
- Interaction with SCAD (FLAG pull-down) [4]: not MCAD or SCAD
- Interaction with BIM (FLAG pull-down) [5]: pulled down native VLCAD and established physiologic interactors of MCL-1, such as BIM and PUMA
- Interaction with PUMA (FLAG pull-down) [6]: pulled down native VLCAD and established physiologic interactors of MCL-1, such as BIM and PUMA
- Interaction with MCAD (FLAG pull-down) [7]: not MCAD or SCAD

B3: FLAG-MCL-1^OMM: mutant MCL-1 construct with an internal FLAG tag that only generates the OMM isoform (protein)
chain: B2 chain with R5A, R6A
modifications: left off: FLAG, internal (at residue 134), kept
- Interaction with BIM (FLAG pull-down) [5]: BIM and PUMA were enriched
- Interaction with PUMA (FLAG pull-down) [6]: BIM and PUMA were enriched
